Numbered stars: 1 amine (or outer) side, 2 acyl side, 3 side chain; on linkers, the order of the positions; unused ones are H or OH. Side chains are listed from the residue outwards. Peptide text beside a SMILES is read from it. * marks the point of attachment. Cy5(nonsulfonated) = CN1C(=CC=CC=CC2=[N+](CCCCCC(=O)*)c3ccccc3C2(C)C)C(C)(C)c2ccccc21; C18 diacid = O=C(O)CCCCCCCCCCCCCCCCC(=O)*; γGlu = O=C(O)[C@H](CCC(=O)[*:2])N[*:1]; Isovaleryl = CC(C)CC(=O)*; AEEA = NCCOCCOCC(=O)O
Columns and labels:
human NPY1R = target: T1, human NPY1R (Homo sapiens, UniProt P25929); assay: Competitive radioligand binding, membrane preparations, 125I-PYY1–36; conditions: up to 1 μM
T1 sequence (P25929 1-384): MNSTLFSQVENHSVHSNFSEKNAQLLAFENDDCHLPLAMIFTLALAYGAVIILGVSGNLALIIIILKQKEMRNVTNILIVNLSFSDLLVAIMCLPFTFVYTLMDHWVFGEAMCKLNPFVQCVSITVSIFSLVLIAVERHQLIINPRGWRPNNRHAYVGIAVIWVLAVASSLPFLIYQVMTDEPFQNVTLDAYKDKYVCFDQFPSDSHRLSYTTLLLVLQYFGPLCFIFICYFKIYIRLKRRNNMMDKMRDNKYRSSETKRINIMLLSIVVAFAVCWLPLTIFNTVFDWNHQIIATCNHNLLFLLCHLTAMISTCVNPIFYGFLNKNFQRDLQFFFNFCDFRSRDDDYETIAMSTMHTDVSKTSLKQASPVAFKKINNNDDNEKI

[1] = Pharmacokinetic study in dogs; format: in vivo; conditions: male, beagle, dog, plasma, sc, 5 nmol/kg
Procedure, shortened: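 Male beagles were dosed once, IV 1.25 nmol/kg (N = 2) or SC 5 nmol/kg (N = 3). Plasma was sampled at several times after dosing, stored at -20 °C, and assayed by LC-MS/MS.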

[2] = Pharmacokinetic study in mice; format: in vivo; conditions: male, NMRI, mouse, plasma, sc, 30 nmol/kg
Procedure, shortened: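 Male NMRI mice got a single dose of 30 nmol/kg, IV (N = 2) or SC (N = 3), in 50 mM phosphate pH 7.0 with 5% mannitol at 5 mL/kg. Plasma was sampled at several times after dosing, stored at -20 °C, and quantified by LC-MS/MS.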

human NPY4R = human NPY4R (Homo sapiens, UniProt P50391); assay: Competitive radioligand binding, membrane preparations, 125I-PP; conditions: up to 1 μM
Sequence of human NPY4R (P50391 whole entry): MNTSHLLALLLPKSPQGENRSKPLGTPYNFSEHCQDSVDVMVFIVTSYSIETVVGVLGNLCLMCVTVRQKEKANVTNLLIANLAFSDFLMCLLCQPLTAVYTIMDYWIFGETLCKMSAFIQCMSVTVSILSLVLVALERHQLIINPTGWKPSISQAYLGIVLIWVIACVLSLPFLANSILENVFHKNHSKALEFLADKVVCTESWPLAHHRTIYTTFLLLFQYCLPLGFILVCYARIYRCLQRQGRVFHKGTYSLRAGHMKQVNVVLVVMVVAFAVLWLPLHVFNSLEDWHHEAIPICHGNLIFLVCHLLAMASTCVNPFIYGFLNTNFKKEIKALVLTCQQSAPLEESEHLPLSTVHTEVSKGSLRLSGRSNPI

diet-induced obese mice = assay: Subchronic, repeated dose study in diet-induced obese mice; format: in vivo, mouse; conditions: DIO mice
male C57BL/6JRj mice = assay: Acute gastric emptying in lean mice; format: in vivo, mouse
Procedure, shortened: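 Males aged 9–10 weeks were fasted 8.5 h, then a basal blood glucose sample was taken for randomisation. After a further 30 min fast they got one SC dose. At 3 h, glucose 2 g/kg plus acetaminophen 100 mg/kg was gavaged (10 mL/kg). Blood acetaminophen and glucose were measured pre-load (20 min) and at 10, 30 and 60 min post-load. Gastric emptying was read as change in acetaminophen exposure.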

male NMRI mice = assay: Acute food intake in lean mice; format: in vivo, mouse
Procedure, shortened: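 Males, 5 weeks old on arrival, 4/cage, lights off 3 PM, chow ad libitum. Randomised by bodyweight (n = 7–8/group) with a vehicle group (50 mM phosphate pH 7.0, 5% mannitol; 5 mL/kg). Fasted from 6 h before night, dosed SC once 1 h before dark. Hourly food intake over 24 h as % of vehicle mean. ED50 by nonlinear fit.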

cynomolgus monkeys = assay: Cardiovascular study in cynomolgus monkeys; format: in vivo, cynomolgus monkey; conditions: subcutaneous supratherapeutic doses
[3] = system: Diet-induced obese (DIO) male C57BL6/J mice; assay: 3D whole-brain c-Fos imaging; format: in vivo, mouse; conditions: 8 nmol/kg, 4 h after dosing
Procedure, shortened: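 Perfused 4 h post-dose. Brains were c-Fos immunolabelled, iDISCO+-cleared and imaged whole by light-sheet microscopy. c-Fos+ cells were atlas-mapped and counted per region, with region-wise statistics against vehicle.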

[4] = system: Chow-fed male C57BL/6JRj mice; assay: 3D whole-brain imaging by light-sheet fluorescence microscopy; format: in vivo, mouse; conditions: single s.c. dose 100 nmol/kg; SFO, AP, ME, choroid plexus, ARH
Procedure, shortened: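 Chow-fed males (n = 8/group) got one SC dose of unlabelled test compound or a Cy5-labelled analogue (Lys10), each 100 nmol/kg, and were killed at 6 h. Competition group: unlabelled 100 nmol/kg SC at 0, 8 and 24 h, labelled analogue 1 h later, killed after 1 h. Tongue was positive control. Tissue was perfusion-fixed, cleared and light-sheet imaged, giving atlas-aligned regional mean fluorescence (CVOs, ARH).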

human NPY2R (human) = human NPY2R (human) (UniProt P49146); assay: radioligand binding
Sequence of human NPY2R (human) (P49146 whole entry): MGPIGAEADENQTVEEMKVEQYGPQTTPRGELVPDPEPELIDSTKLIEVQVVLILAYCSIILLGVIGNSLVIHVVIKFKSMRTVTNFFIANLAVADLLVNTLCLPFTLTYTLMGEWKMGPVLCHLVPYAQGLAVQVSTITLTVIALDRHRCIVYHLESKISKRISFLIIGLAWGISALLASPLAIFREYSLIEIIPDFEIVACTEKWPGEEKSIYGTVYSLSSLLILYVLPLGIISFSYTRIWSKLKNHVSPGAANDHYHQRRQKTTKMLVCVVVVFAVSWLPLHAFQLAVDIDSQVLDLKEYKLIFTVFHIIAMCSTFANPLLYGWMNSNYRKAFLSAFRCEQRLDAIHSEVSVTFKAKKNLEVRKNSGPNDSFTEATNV

**Q.** What does the source list for CC[C@H](C)[C@H](NC(=O)[C@H](CCC(=O)O)NC(=O)[C@H](CCC(=O)O)NC(=O)[C@@H]1CCCN1C(=O)[C@H](CO)NC(=O)[C@H](C)NC(=O)[C@H](CC(=O)O)NC(=O)[C@H](CCC(=O)O)NC(=O)[C@H](CCC(=O)O)NC(=O)[C@@H]1CCCN1C(=O)[C@H](CCCCNC(=O)COCCOCCNC(=O)COCCOCCNC(=O)CC[C@H](NC(=O)CCCCCCCCCCCCCCCCC(=O)O)C(=O)O)NC(=O)[C@H](C)NC(=O)[C@@H]1CCCN1C(=O)[C@H](C)NC(=O)CC(C)C)C(=O)N[C@@H](CCC(N)=O)C(=O)N[C@@H](CCCNC(=N)N)C(=O)N[C@@H](Cc1ccc(O)cc1)C(=O)N[C@@H](Cc1ccc(O)cc1)C(=O)N[C@H](C(=O)N[C@@H](CO)C(=O)N[C@@H](CC(C)C)C(=O)N[C@@H](CCCNC(=N)N)C(=O)N[C@@H](Cc1c[nH]cn1)C(=O)N[C@@H](Cc1ccc(O)cc1)C(=O)N[C@@H](Cc1ccc(O)cc1)C(=O)N[C@@H](CC(N)=O)C(=O)N[C@@H](Cc1c[nH]c2ccccc12)C(=O)N[C@@H](CC(C)C)C(=O)N[C@H](C(=O)N[C@@H](CCCNC(=N)N)C(=O)N[C@@H](CCC(N)=O)C(=O)N[C@@H](CCCNC(=N)N)C(=O)N[C@@H](Cc1ccc(O)cc1)C(N)=O)[C@@H](C)O)C(C)C [BI 1820237]?
**A.** binding to human NPY subtype 1 (human NPY1R): no binding was detected; MRT [1]: 103 h; Tmax [2]: 3 h; binding to human NPY subtype 4 (human NPY4R): no binding was detected; weight of the epididymal adipose tissue compared with the vehicle group (diet-induced obese mice; study end, BI 1820237 1 nmol/kg alone or with survodutide 7.5 nmol/kg): did not reduce; food intake reduction on Day 1, 24 h post-dosing (diet-induced obese mice; 3 nmol/kg once daily s.c.): 18%; food intake reduction on Day 1, 24 h post-dosing (diet-induced obese mice; 10 nmol/kg once daily s.c.): 59%; maximal bodyweight-lowering effect (reduction) (diet-induced obese mice; 30 nmol/kg at Day 5 of dosing): 9%; food intake reduction on Day 1, 24 h post-dosing (diet-induced obese mice; 30 nmol/kg once daily s.c.): 71%; bodyweight reduction at the end of the study (non-significant) (diet-induced obese mice; 30 nmol/kg once daily, 4 weeks): 2%; food intake after 4–5 days of dosing (diet-induced obese mice; 100 nmol/kg once daily): higher than the food intake in the vehicle group; food intake reduction on Day 1, 24 h post-dosing (diet-induced obese mice; 100 nmol/kg once daily s.c.): 56%; food intake after 4–5 days of dosing (diet-induced obese mice; 3, 10 and 30 nmol/kg once daily): returned to the level of the vehicle-treated group; effect on bodyweight at the end of the study (diet-induced obese mice; other doses (3, 10, 100 nmol/kg) once daily, 4 weeks): no effect; ED50, reduction of gastric emptying (male C57BL/6JRj mice; lean mice, single dose, acetaminophen exposure): ~2 nmol/kg; Glucose excursion (male C57BL/6JRj mice; oral glucose 2 g/kg, same experiment): not affected; Emax, inhibition of food intake over 24 h (male NMRI mice; at the maximal tested dose of 100 nmol/kg): ~85%; ED50, inhibition of food intake over 24 h (male NMRI mice; single subcutaneous dose): 14 nmol/kg; emesis (cynomolgus monkeys): induced emesis; whole-brain c-Fos expression compared with vehicle [3]: little or no difference

**Q.** Which “fluorescence signal distribution in the mouse brain” value [4] does the source give for CC[C@H](C)[C@H](NC(=O)[C@H](CCC(=O)O)NC(=O)[C@H](CCC(=O)O)NC(=O)[C@@H]1CCCN1C(=O)[C@H](CO)NC(=O)[C@H](C)NC(=O)[C@H](CC(=O)O)NC(=O)[C@H](CCCCNC(=O)CCCCC[N+]1=C(C=CC=CC=C2N(C)c3ccccc3C2(C)C)C(C)(C)c2ccccc21)NC(=O)[C@H](CCC(=O)O)NC(=O)[C@@H]1CCCN1C(=O)[C@H](CCCCNC(=O)COCCOCCNC(=O)COCCOCCNC(=O)CC[C@H](NC(=O)CCCCCCCCCCCCCCCCC(=O)O)C(=O)O)NC(=O)[C@H](C)NC(=O)[C@@H]1CCCN1C(=O)[C@H](C)NC(=O)CC(C)C)C(=O)N[C@@H](CCC(N)=O)C(=O)N[C@@H](CCCNC(=N)N)C(=O)N[C@@H](Cc1ccc(O)cc1)C(=O)N[C@@H](Cc1ccc(O)cc1)C(=O)N[C@H](C(=O)N[C@@H](CO)C(=O)N[C@@H](CC(C)C)C(=O)N[C@@H](CCCNC(=N)N)C(=O)N[C@@H](Cc1c[nH]cn1)C(=O)N[C@@H](Cc1ccc(O)cc1)C(=O)N[C@@H](Cc1ccc(O)cc1)C(=O)N[C@@H](CC(N)=O)C(=O)N[C@@H](Cc1c[nH]c2ccccc12)C(=O)N[C@@H](CC(C)C)C(=O)N[C@H](C(=O)N[C@@H](CCCNC(=N)N)C(=O)N[C@@H](CCC(N)=O)C(=O)N[C@@H](CCCNC(=N)N)C(=O)N[C@@H](Cc1ccc(O)cc1)C(N)=O)[C@@H](C)O)C(C)C [BI 3005788] (Isovaleryl-APAK([AEEA-AEEA-γGlu-C18 diacid])PEK(Cy5(nonsulfonated))DASPEEIQRYYVSLRHYYNWLTRQRY-NH2; N-terminus and C-terminus assumed) here?
**A.** The value was “accumulated in 5 circumventricular organs”.

**Q.** And the “lowering of food intake up to 6 h post-dosing” value (male NMRI mice; acute dose 100 nmol/kg, Fig. S3a–b)?
**A.** The value was “comparable with BI 1820237 dosed at 30 nmol/kg”.

**Q.** Which Ki (human NPY2R (human)) does the source give for BI 1820237 (peptide) here?
**A.** The Ki was 0.82 nM.

**Q.** Which results are given for survodutide [reference compound]?
**A.** bodyweight lowering versus baseline (diet-induced obese mice; after 28 days, survodutide 7.5 nmol/kg): 17%; bodyweight lowering compared with the vehicle group (diet-induced obese mice; after 28 days, survodutide 7.5 nmol/kg alone or with 1 nmol/kg BI 1820237): 21%; lean mass (diet-induced obese mice; survodutide alone, or with 3 nmol/kg BI 1820237 at study start or 1 nmol/kg at Day 8): No significant change

— publication PMC12311552 (Molecular Metabolism, 2025)
